Numbering of substitutions follows the chain as printed. Marks after values point to notes of the source that are not given here.
Columns and labels:
[1] = target: antithrombin; details: read-out: Kd of TNS binding to antithrombin; cited from earlier work
[2] = target: factor Xa (Homo sapiens, UniProt P00742); type: biochemical; details: for k−H FXa, association rate constant of free antithrombin / k−H FXa, fractional wild-type value (in parentheses) / Enhancement of basal reactivities with both factors Xa and IXa: absence of heparin; for k−H FXa, association rate constant of free antithrombin / k−H FXa, fractional wild-type value (in parentheses) / kH FXa, association rate constant of heparin-complexed antithrombin / kH FXa, fractional wild-type value (in parentheses): 20 mM MES; for k−H FXa, association rate constant of free antithrombin / kH FXa, association rate constant of heparin-complexed antithrombin: 5 mM CaCl2, 0.1 % PEG 8000, pH 6.0, 25°C, ±S.E.; for k−H FXa, fractional wild-type value (in parentheses) / kH FXa, fractional wild-type value (in parentheses): 5 mM CaCl2, pH 6.0, 25°C; for Enhancement of basal reactivities with both factors Xa and IXa: relative to wild-type, range covers factor Xa and factor IXa; for kH FXa, association rate constant of heparin-complexed antithrombin / kH FXa, fractional wild-type value (in parentheses): natural pentasaccharide complex
[3] = target: factor IXa (Homo sapiens, UniProt P00740); type: biochemical; details: for k−H FIXa, association rate constant of free antithrombin / k−H FIXa, fractional wild-type value (in parentheses): absence of heparin; for k−H FIXa, association rate constant of free antithrombin / k−H FIXa, fractional wild-type value (in parentheses) / kH FIXa, association rate constant of heparin-complexed antithrombin / kH FIXa, fractional wild-type value (in parentheses): 20 mM MES; for k−H FIXa, association rate constant of free antithrombin / kH FIXa, association rate constant of heparin-complexed antithrombin: 5 mM CaCl2, 0.1 % PEG 8000, pH 6.0, 25°C, ±S.E.; for k−H FIXa, fractional wild-type value (in parentheses) / kH FIXa, fractional wild-type value (in parentheses): 5 mM CaCl2, pH 6.0, 25°C; for kH FIXa, association rate constant of heparin-complexed antithrombin / kH FIXa, fractional wild-type value (in parentheses): natural pentasaccharide complex; for Heparin-activated reactivity with factor IXa, % of wild-type: saturating natural pentasaccharide, MES/Ca2+ pH 6 buffer
[4] = type: binding; details: for Loss of nonionic binding energy relative to wild-type / Kd: natural pentasaccharide; for Kd: read-out: KD,obs, I 0.04, pH 6.0, 25°C, measured directly at I 0.04 or calculated from the ionic strength dependence of KD,obs
In short: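 Recombinant His-tagged antithrombin (~100 nM), expressed in Sf9 and Ni-NTA purified, was titrated with pentasaccharide at 25°C. Binding was followed by tryptophan fluorescence enhancement (ex 280 nm, em 340 nm). Stocks were diluted extensively. Data were fit by quadratic binding equation for KD and stoichiometry.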

[5] = Rapid; type: binding; details: for Limiting rate constant at heparin saturation (k+2 + k−2) / 1/K2 / k+2, forward conformational activation rate constant / k−2, reverse conformational activation rate constant: natural pentasaccharide; for 1/K2 / k+2, forward conformational activation rate constant / k−2, reverse conformational activation rate constant: I 0.04, pH 6.0, 25°C; for k+2, forward conformational activation rate constant / k−2, reverse conformational activation rate constant: ±S.E.; for k−2, reverse conformational activation rate constant: possibly overestimated (conformational selection pathway)
[6] = estimated based on factor Xa reactivity enhancements

Chain of factor Xa (P00742 41-179 limits assumed): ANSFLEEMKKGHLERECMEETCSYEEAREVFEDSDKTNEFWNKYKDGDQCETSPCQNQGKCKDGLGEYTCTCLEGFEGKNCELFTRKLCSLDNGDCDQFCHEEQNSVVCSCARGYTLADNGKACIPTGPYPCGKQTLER
Chain of factor Xa (P00742 235-488 limits assumed): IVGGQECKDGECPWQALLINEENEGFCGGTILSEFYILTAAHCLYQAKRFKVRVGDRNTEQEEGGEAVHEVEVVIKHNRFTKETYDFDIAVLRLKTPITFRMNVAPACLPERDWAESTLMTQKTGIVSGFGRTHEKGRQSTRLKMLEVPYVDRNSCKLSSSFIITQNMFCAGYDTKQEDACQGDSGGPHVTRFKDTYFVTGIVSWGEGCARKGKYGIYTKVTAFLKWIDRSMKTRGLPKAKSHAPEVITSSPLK
Chain of factor IXa (P00740 47-191 limits assumed): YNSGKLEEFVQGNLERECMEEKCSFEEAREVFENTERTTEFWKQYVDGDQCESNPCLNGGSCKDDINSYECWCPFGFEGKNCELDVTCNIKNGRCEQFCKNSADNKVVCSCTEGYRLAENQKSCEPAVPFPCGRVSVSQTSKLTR
Chain of factor IXa (P00740 227-461 limits assumed): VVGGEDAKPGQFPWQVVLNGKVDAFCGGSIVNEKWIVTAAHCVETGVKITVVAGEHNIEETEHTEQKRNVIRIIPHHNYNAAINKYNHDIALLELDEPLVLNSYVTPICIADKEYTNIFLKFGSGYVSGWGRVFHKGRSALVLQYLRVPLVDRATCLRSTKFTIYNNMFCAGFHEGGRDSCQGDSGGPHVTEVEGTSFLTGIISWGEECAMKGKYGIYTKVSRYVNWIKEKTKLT

For `Cc1ccc(Nc2ccc3cc(S(=O)(=O)O)ccc3c2)cc1` [TNS, 2-p-toluidinylnaphthalene-6-sulfonate], the Kd [1] is given as over 10 µM.

In the case of “KMR: His-tagged recombinant β-antithrombin variant with Lys125 mutated to Met”, the “k−H FXa, association rate constant of free antithrombin” value (“k−H FXa … of free antithrombin” below) [2] is reported as 1.2±0.1 × 10^3 M^−1s^−1, the “k−H FXa, fractional wild-type value (in parentheses)” value (from here on “k−H FXa, fractional wild-type value”) [2] is reported as 2.1 and the “Enhancement of basal reactivities with both factors Xa and IXa” value (“Enhancement of basal reactivities” below) [2] is reported as 1.3–2.3 fold. For the same molecule, the “kH FXa, association rate constant of heparin-complexed antithrombin” value (shortened to “kH FXa, association rate constant”) [2] was 8.1±0.3 ×10^4 M^−1s^−1, the “kH FXa, fractional wild-type value (in parentheses)” value (from here on “kH FXa, fractional wild-type value”) [2] was 1.1 and the “k−H FIXa, association rate constant of free antithrombin” value (shortened to “k−H FIXa … of free antithrombin”) [3] was 9.6±0.6 × 10^1 M^−1s^−1. For the same molecule, the “k−H FIXa, fractional wild-type value (in parentheses)” value (“k−H FIXa, fractional wild-type value” for short) [3] was 1.8, the “kH FIXa, association rate constant of heparin-complexed antithrombin” value (“kH FIXa, association rate constant” for short) [3] was 6.8±0.8 × 10^3 M^−1s^−1 and the “kH FIXa, fractional wild-type value (in parentheses)” value (from here on “kH FIXa, fractional wild-type value”) [3] was 0.68. The “Loss of nonionic binding energy relative to wild-type” value [4] was 24%, the Kd [4] was 0.86 nM and the “Limiting rate constant at heparin saturation (k+2 + k−2)” value (“Limiting rate constant” below) ([5]; I 0.04, pH 6, 25°C) was 550 to 690 s⁻¹. The 1/K2 ([5]; 1/K2 = (K1/KD,obs) − 1) was 4300 and the “k+2, forward conformational activation rate constant” value [5] was 550 ± 40 s⁻¹.

For “MKR: His-tagged recombinant β-antithrombin variant with Lys114 mutated to Met”, the “k−H FXa … of free antithrombin” value [2] was 2.6±0.3 × 10^2 M^−1s^−1, the “k−H FXa, fractional wild-type value” value [2] was 0.46 and the “kH FXa, association rate constant” value [2] was 6.4±0.3 ×10^4 M^−1s^−1. For the same molecule, the “kH FXa, fractional wild-type value” value [2] was 0.83, the “kH FIXa, association rate constant” value [3] was 2.1±0.1 × 10^3 M^−1s^−1 and the “kH FIXa, fractional wild-type value” value [3] was 0.21. For the same molecule, the Kd [4] was 560 nM, the “Limiting rate constant” value ([5]; I 0.04, pH 6, 25°C) was 40 s⁻¹ and the 1/K2 ([5]; 1/K2 = (K1/KD,obs) − 1) was 8^c. The “k+2, forward conformational activation rate constant” value [5] was 17 ± 2 s⁻¹, the “k+2, forward conformational activation rate constant” value ([5]; listed as Lys114) was ~ 20 s^−1 and the “k−2, reverse conformational activation rate constant” value [5] was 23±2^c s^−1.

In the case of “KKM: His-tagged recombinant β-antithrombin variant with Arg129 mutated to Met”, the “k−H FXa … of free antithrombin” value [2] is reported as 1.3±0.1 × 10^3 M^−1s^−1, the “k−H FXa, fractional wild-type value” value [2] is reported as 2.3 and the “Enhancement of basal reactivities” value [2] is reported as 1.3–2.3 fold. For the same molecule, the “kH FXa, association rate constant” value [2] was 7.6±0.3 ×10^4 M^−1s^−1, the “kH FXa, fractional wild-type value” value [2] was 0.99 and the “k−H FIXa … of free antithrombin” value [3] was 6.9±0.4 × 10^1 M^−1s^−1. For the same molecule, the “k−H FIXa, fractional wild-type value” value [3] was 1.3, the “kH FIXa, association rate constant” value [3] was 6.2±0.3 × 10^3 M^−1s^−1 and the “kH FIXa, fractional wild-type value” value [3] was 0.62. The “Loss of nonionic binding energy relative to wild-type” value [4] was 17%, the Kd [4] was 0.16 nM and the “Limiting rate constant” value ([5]; I 0.04, pH 6, 25°C) was 1020 s⁻¹. For the same molecule, the 1/K2 ([5]; 1/K2 = (K1/KD,obs) − 1) was 10000 and the “k+2, forward conformational activation rate constant” value [5] was 1020 ± 120 s⁻¹.

For “KKR (WT): Recombinant wild-type β-antithrombin (Asn135 mutated to Gln) with C-terminal 6XHis-tag, expressed in Sf9 insect cells”, the “k−H FXa … of free antithrombin” value [2] was 5.7±0.4 × 10^2 M^−1s^−1, the “k−H FXa, fractional wild-type value” value [2] was 1 and the “kH FXa, fractional wild-type value” value [2] was 1. The “k−H FIXa … of free antithrombin” value [3] was 5.4±0.4 × 10^1 M^−1s^−1, the “k−H FIXa, fractional wild-type value” value [3] was 1 and the “kH FIXa, fractional wild-type value” value [3] was 1. For the same molecule, the 1/K2 ([5]; 1/K2 = (K1/KD,obs) − 1) was 6 × 10^6 and the “k+2, forward conformational activation rate constant” value [5] was 1140 ± 110 s⁻¹.

B1: KMM: His-tagged recombinant β-antithrombin double mutant, Lys125 and Arg129 mutated to Met (protein)
chain: HGSPVDICTAKPRDIPMNPMCIYRSPEKKATEDEGSEQKIPEATNRRVWELSKANSRFATTFYQHLADSKNDNDNIFLSPLSISTAFAMTKLGACNDTLQQLMEVFKFDTISEKTSDQIHFFFAMLNCMLYRKAQKSSKLVSANRLFGDKSLTFNETYQDISELVYGAKLQPLDFKENAEQSRAAINKWVSNKTEGRITDVIPSEAINELTVLVLVNTIYFKGLWKSKFSPENTRKELFYKADGESCSASMMYQEGKFRYRRVAEGTQVLELPFKGDDITMVLILPKPEKSLAKVEKELTPEVLQEWLDELEEMMLVVHMPRFRIEDGFSLKEQLQDMGLVDLFSPEKSKLPGIVAEGRDDLYVSDAFHKAFLEVNEEGSEAAASTAVVIAGRSLNPNRVTFKANRPFLVFIREVPLNTIIFMGRVANPCVK
modifications: left off: His6, C-terminal, kept
With B1 the “k−H FXa … of free antithrombin” value [2] was 2.0±0.1 ×10^3 M^−1s^−1, the “k−H FXa, fractional wild-type value” value [2] was 3.5 and the “Enhancement of basal reactivities” value [2] was 2.8–3.5 fold. For the same molecule, the “kH FXa, association rate constant” value [2] was 5.6±0.4 ×10^4 M^−1s^−1, the “kH FXa, fractional wild-type value” value [2] was 0.73 and the “k−H FIXa … of free antithrombin” value [3] was 1.5±0.2 × 10^2 M^−1s^−1. The “k−H FIXa, fractional wild-type value” value [3] was 2.8, the “kH FIXa, association rate constant” value [3] was 3.6±0.2 × 10^3 M^−1s^−1 and the “kH FIXa, fractional wild-type value” value [3] was 0.36. For the same molecule, the “Heparin pentasaccharide binding stoichiometry” value [4] was ~0.5 mole heparin/mole antithrombin, the Kd [4] was 70 nM and the “Limiting rate constant” value ([5]; I 0.04, pH 6, 25°C) was 550 to 690 s⁻¹. The 1/K2 ([5]; 1/K2 = (K1/KD,obs) − 1) was ~400^c, the “k+2, forward conformational activation rate constant” value [5] was 690 ± 240 s⁻¹ and the “k−2, reverse conformational activation rate constant” value [5] was 74±7^c s^−1. The “k−2, reverse conformational activation rate constant” value ([5]; listed as Lys125/Arg129) was ~ 70 s^−1.

B2: MKM: His-tagged recombinant β-antithrombin double mutant, Lys114 and Arg129 mutated to Met (protein)
chain: B1 chain with K114M, M125K
modifications: left off: His6, C-terminal, kept
With B2 the “k−H FXa … of free antithrombin” value [2] was 3.5±0.5 ×10^2 M^−1s^−1, the “k−H FXa, fractional wild-type value” value [2] was 0.61 and the “kH FXa, association rate constant” value [2] was 8.5±0.4 ×10^4 M^−1s^−1. For the same molecule, the “kH FXa, fractional wild-type value” value [2] was 1.1, the “k−H FIXa … of free antithrombin” value [3] was 1.3±0.2×10^1 M^−1s^−1 and the “k−H FIXa, fractional wild-type value” value [3] was 0.24. The “kH FIXa, association rate constant” value [3] was 2.1±0.1 × 10^3 M^−1s^−1, the “kH FIXa, fractional wild-type value” value [3] was 0.21 and the Kd [4] was 18000 nM. The 1/K2 [5, 6] was ~10^d and the “Observed rate constant kobs of pentasaccharide binding, no saturable increase” value ([5]; over the range 0.5–20 μM heparin, I 0.04, pH 6, 25°C) was ~ 60 s^−1.

B3: MMR: His-tagged recombinant β-antithrombin double mutant, Lys114 and Lys125 mutated to Met (protein)
chain: B1 chain with K114M, M129R
modifications: left off: His6, C-terminal, kept
In the case of B3, the “kH FXa, association rate constant” value [2] is reported as 2.3±0.3 ×10^4 M^−1s^−1, the “kH FXa, fractional wild-type value” value [2] is reported as 0.30 and the “kH FIXa, association rate constant” value [3] is reported as 3.0±0.1 × 10^2 M^−1s^−1. For the same molecule, the “kH FIXa, fractional wild-type value” value [3] was 0.03, the “Heparin-activated reactivity with factor IXa, % of wild-type” value [3] was 3% and the Kd [4] was 45000 nM. The 1/K2 [5, 6] was ~0.5^d.

B4: MMM: His-tagged recombinant β-antithrombin triple mutant, Lys114, Lys125 and Arg129 mutated to Met (protein)
chain: B1 chain with K114M
modifications: left off: His6, C-terminal, kept
With B4 the “kH FXa, fractional wild-type value” value [2] was 0.04, the “k−H FIXa … of free antithrombin” value [3] was 2.3±0.2 × 10^1 M^−1s^−1 and the “k−H FIXa, fractional wild-type value” value [3] was 0.43. The “kH FIXa, fractional wild-type value” value [3] was 0.003, the “Heparin-activated reactivity with factor IXa, % of wild-type” value [3] was 0.3% and the “Loss of nonionic binding energy relative to wild-type” value [4] was 60%.

Source: paper PMC6363533 (Biochemistry, 2018)
